Experimental data as given in ChEMBL document CHEMBL4364267, “Hydrogen sulfide donating ent-kaurane and spirolactone-type 6,7-seco-ent-kaurane derivatives: Design, synthesis and antiproliferative properties” (Eur J Med Chem, 2019).
pIC50: −log10 of the molar value. Calls of active or inactive are those of the source. The calls are words filed in the database; no cut-off is given here.

Columns and labels:
Bel-7402 [1] = test: Cell cycle arrest in human Bel7402 cells assessed as accumulation of cells at G1 phase after 48 hrs by propidium iodide/RNase staining based flow cytometric analysis; format: functional
Bel-7402 [2] = test: Induction of morphological changes in human Bel7402 cells assessed as nuclear fragmentation at 0.45 to 1.80 uM after 48 hrs by Hoechst 33258 staining-based fluorescent microscopic analysis; format: functional, cell-based
Procedure, shortened: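 Bel-7402 cells cultured 24 h in 6-well plates at 37 °C, then exposed 48 h to 0, 0.45, 0.90 or 1.80 μM. Harvested by mild trypsinization and washed twice with PBS. Stained with Hoechst 33258 (2 mg/mL) for 15 min at room temperature in the dark, washed, and viewed by fluorescence microscopy.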

Bel-7402 [3] = test: Induction of apoptosis in human Bel7402 cells assessed as late apoptotic cells at 1.80 uM after 48 hrs by Annexin V-FITC/propidium iodide staining based flow cytometry (reference value: 0.68%); format: functional
Procedure, shortened: (§1)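 Bel-7402 cells in 6-well plates treated with 0, 0.45, 0.90 or 1.80 μM, washed twice with PBS and resuspended in annexin V binding buffer. Stained with annexin V-FITC and PI for 15 min at room temperature in the dark, then analysed by flow cytometry. Methods state 24 h exposure; the figure legend states 48 h.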

L02 = test: Cytotoxicity against human L02 cells assessed as reduction in cell viability after 72 hrs by MTT assay; format: cell-based; settings: L02, 72 h
Procedure, shortened: (§2)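 MTT assay over 72 h, compounds at 64, 16, 4, 1, 0.25, 0.0625 and 0.015625 μM. MTT solution (5 mg/mL) and DMSO added afterwards, 10 min at room temperature, absorbance read at 490 nm. IC50 calculated as the mean ± SD of three independent experiments.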

Bel-7402 [4] = test: Induction of apoptosis in human Bel7402 cells assessed as increase in Bax expression at 0.90 to 1.80 uM after 48 hrs by Western blot analysis; format: functional, cell-based
Bel-7402 [5] = test: Induction of mitochondrial membrane potential loss in human Bel7402 cells assessed as cell population with mitochondrial membrane potential collapse at 0.90 uM after 48 hrs by JC1 staining-based flow cytometry analysis (reference value: 1.28%); format: functional
Procedure, shortened: (§3)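 Bel-7402 cells in 6-well plates exposed for 48 h to 0, 0.45, 0.90 or 1.80 μM, DMSO as vehicle. Washed with PBS and stained with JC-1 at room temperature in the dark. Cells with collapsed membrane potential counted by flow cytometry.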

Bel-7402 [6] = test: Cell cycle arrest in human Bel7402 cells assessed as accumulation of cells at S phase at 0.90 uM after 48 hrs by propidium iodide/RNase staining based flow cytometric analysis (reference value: 39.09%); format: functional
Bel-7402 [7] = test: Induction of apoptosis in human Bel7402 cells assessed as reduction in procaspase-3 expression at 0.90 to 1.80 uM after 48 hrs by Western blot analysis; format: functional, cell-based
Bel-7402 [8] = test: Induction of apoptosis in human Bel7402 cells assessed as late apoptotic cells at 0.45 uM after 48 hrs by Annexin V-FITC/propidium iodide staining based flow cytometry (reference value: 0.68%); format: functional; procedure, shortened: as §1
Bel-7402 [9] = test: Cell cycle arrest in human Bel7402 cells assessed as accumulation of cells at S phase at 1.80 uM after 48 hrs by propidium iodide/RNase staining based flow cytometric analysis (reference value: 39.09%); format: functional
Bel-7402 [10] = test: Induction of apoptosis in human Bel7402 cells assessed as reduction in Bcl-xl expression at 0.90 to 1.80 uM after 48 hrs by Western blot analysis; format: functional, cell-based
Bel-7402 [11] = test: Induction of apoptosis in human Bel7402 cells assessed as increase in cleaved PARP expression at 0.45 to 1.80 uM after 48 hrs by Western blot analysis; format: functional, cell-based
Bel-7402 [12] = test: Induction of apoptosis in human Bel7402 cells assessed as early apoptotic cells at 0.90 uM after 48 hrs by Annexin V-FITC/propidium iodide staining based flow cytometry (reference value: 2.09%); format: functional; procedure, shortened: as §1
[13] = Selectivity index, ratio of IC50 for human L02 cells to IC50 for human Bel7402 cells after 72 hrs by MTT assay; format: toxicity; settings: L02 cells versus Bel7402 cells, read-out: Ratio IC50
Bel-7402 [14] = test: Induction of mitochondrial membrane potential loss in human Bel7402 cells assessed as cell population with intact mitochondrial membrane potential at 0.90 uM after 48 hrs by JC1 staining-based flow cytometry analysis (reference value: 98.67%); format: functional; procedure, shortened: as §3
Bel-7402 [15] = test: Induction of apoptosis in human Bel7402 cells assessed as early apoptotic cells at 1.80 uM after 48 hrs by Annexin V-FITC/propidium iodide staining based flow cytometry (reference value: 2.09%); format: functional; procedure, shortened: as §1
PBMC = test: Cytotoxicity against human PBMC assessed as reduction in cell viability after 72 hrs by MTT assay; format: cell-based; procedure, shortened: as §2
Bel-7402 [16] = test: Cell cycle arrest in human Bel7402 cells assessed as accumulation of cells at G1 phase at 0.90 uM after 48 hrs by propidium iodide/RNase staining based flow cytometric analysis (reference value: 30.95%); format: functional
Bel-7402 [17] = test: Cell cycle arrest in human Bel7402 cells assessed as accumulation of cells at G1 phase at 1.80 uM after 48 hrs by propidium iodide/RNase staining based flow cytometric analysis (reference value: 30.95%); format: functional
Bel-7402 [18] = test: Induction of apoptosis in human Bel7402 cells after 48 hrs by Annexin V-FITC/propidium iodide staining based assay; format: functional, cell-based; procedure, shortened: as §1
Bel-7402 [19] = test: Cell cycle arrest in human Bel7402 cells assessed as accumulation of cells at G2 phase at 0.90 uM after 48 hrs by propidium iodide/RNase staining based flow cytometric analysis (reference value: 29.97%); format: functional
Bel-7402 [20] = test: Induction of apoptosis in human Bel7402 cells assessed as early apoptotic cells at 0.45 uM after 48 hrs by Annexin V-FITC/propidium iodide staining based flow cytometry (reference value: 2.09%); format: functional; procedure, shortened: as §1
A549 = test: Antiproliferative activity against human A549 cells assessed as reduction in cell viability after 72 hrs by MTT assay; format: functional, cell-based; settings: A549, 72 h; procedure, shortened: as §2

## C=C1C(=O)[C@@]23C(=O)OC[C@]4(C(=O)CCC(C)(C)[C@H]4C=O)[C@@H]2CC[C@@H]1[C@H]3OC(=O)CCCC(=O)Oc1ccc(-c2cc(=S)ss2)cc1
Bel-7402 [1]
  Activity: Dose-dependent effect
Bel-7402 [2]
  Activity: Active
Bel-7402 [3]
  Activity: 36.64%
L02
  pIC50: 4.68
Bel-7402 [4]
  Activity: Active
Bel-7402 [5]
  Activity: 30.96%
Bel-7402 [6]
  Activity: 37.9%
Bel-7402 [7]
  Activity: Active
Bel-7402 [8]
  Activity: 7.73%
Bel-7402 [9]
  Activity: 34.52%
Bel-7402 [10]
  Activity: Active
Bel-7402 [11]
  Activity: Active
Bel-7402 [12]
  Activity: 15.17%
[13]
  selectivity ratio at 72 h: 24
Bel-7402 [14]
  Activity: 69.04%
Bel-7402 [15]
  Activity: 18.68%
PBMC
  pIC50: 4.70
Bel-7402 [16]
  Activity: 42.3%
Bel-7402 [17]
  Activity: 49.56%
Bel-7402 [18]
  Activity: Dose-dependent effect
Bel-7402 [19]
  Activity: 19.81%
Bel-7402 [20]
  Activity: 9.92%
A549
  pIC50: 5.28
